Source: ChEMBL document CHEMBL3286203, “Reactive oxygen species (ROS) inducible DNA cross-linking agents and their effect on cancer cells and normal lymphocytes” (J Med Chem, 2014)
Active and inactive are the calls of the source. The rule behind the calls is not given here.

Assays:
OVCAR-3 = test: Cytotoxicity against human OVCAR3 cells assessed as growth inhibition at 10 uM after 48 hrs by SRB assay; type: functional, cell-based
Procedure, shortened: (§1)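 Single-dose screen run by the NCI Developmental Therapeutics Program (NCI-60). Cells were grown in RPMI 1640 with 5% fetal bovine serum and 2 mM L-glutamine. They were plated at 5000–40 000 cells/well, depending on doubling time. Each line was run in two plates and exposed to 10 μM drug for 48 h at 37 °C, 5% CO2, 100% humidity. Read-out was growth percent.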

OVCAR-5 = test: Cytotoxicity against human OVCAR5 cells assessed as growth inhibition at 10 uM after 48 hrs by SRB assay; type: functional, cell-based; procedure, shortened: as §1
OVCAR-8 = test: Cytotoxicity against human OVCAR8 cells assessed as growth inhibition at 10 uM after 48 hrs by SRB assay; type: functional, cell-based; procedure, shortened: as §1
NCI/ADR-RES = test: Cytotoxicity against human NCI-ADR-RES cells assessed as growth inhibition at 10 uM after 48 hrs by SRB assay; type: functional, cell-based; procedure, shortened: as §1
ACHN = test: Cytotoxicity against human ACHN cells assessed as growth inhibition at 10 uM after 48 hrs by SRB assay; type: functional, cell-based
Procedure, shortened: (§2)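 NCI DTP 60-cell-line screen run at the NCI. Cells were grown in RPMI 1640 with 5% FBS and 2 mM L-glutamine. They were seeded at 5000–40 000 cells/well depending on doubling time and grown in two plates per line. Each was exposed to a single 10 μM dose for 48 h at 37 °C, 5% CO2, 95% air, 100% humidity. Read-out was percent growth.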

SN12C = test: Cytotoxicity against human SN12C cells assessed as growth inhibition at 10 uM after 48 hrs by SRB assay; type: functional, cell-based
Procedure, shortened: (§3)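 NCI-60 DTP human tumour line screen. Cells grown in RPMI 1640 with 5% fetal bovine serum and 2 mM L-glutamine, plated at 5000–40 000 cells/well according to doubling time. Single dose of 10 μM for 48 h at 37 °C, 5% CO2, 95% air, 100% humidity, two plates per line. Read-out is growth percent.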

TK-10 = test: Cytotoxicity against human TK10 cells assessed as growth inhibition at 10 uM after 48 hrs by SRB assay; type: functional, cell-based; procedure, shortened: as §3
DU-145 = test: Cytotoxicity against human DU145 cells assessed as growth inhibition at 10 uM after 48 hrs by SRB assay; type: functional, cell-based; procedure, shortened: as §2
MCF7 [1] = test: Cytotoxicity against human MCF7 cells assessed as growth inhibition at 10 uM after 48 hrs by SRB assay; type: functional, cell-based; procedure, shortened: as §1
MDA-MB-231 = test: Cytotoxicity against human MDA-MB-231 cells assessed as growth inhibition at 10 uM after 48 hrs by SRB assay; type: functional, cell-based; procedure, shortened: as §1
Hs-578T = test: Cytotoxicity against human Hs578T cells assessed as growth inhibition at 10 uM after 48 hrs by SRB assay; type: functional, cell-based; procedure, shortened: as §2
NCI-H226 [2] = test: Cytotoxicity against human NCI-H226 cells after 48 hrs by SRB assay; type: functional; conditions: NCI-H226, 48 h
Procedure, shortened: (§4)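 GI50 from the NCI Developmental Therapeutics Program in vitro human tumor cell screen. Cell lines were maintained in RPMI 1640 with 5% fetal bovine serum and 2 mM L-glutamine. They were seeded at 5000–40 000 cells/well, depending on each line's doubling time, then exposed to drug for 48 h at 37 °C, 5% CO2.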

NCI-H322M = test: Cytotoxicity against human NCI-H322M cells after 48 hrs by SRB assay; type: functional; procedure, shortened: as §4
A498 = test: Cytotoxicity against human A498 cells after 48 hrs by SRB assay; type: functional; conditions: A498, 48 h
Procedure, shortened: (§5)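 GI50 was determined in the NCI Developmental Therapeutics Program in vitro 60-line cancer screen. Tumour lines were maintained in RPMI 1640 containing 5% FBS and 2 mM L-glutamine. Cells were inoculated at 5000–40 000 cells/well according to each line's doubling time before drug exposure.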

[3] = Cytotoxicity against human UO31 cells after 48 hrs by SRB assay; type: functional; conditions: UO-31, 48 h
Procedure, shortened: (§6)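 GI50 from the NCI-60 DTP human tumour line screen. Lines grown in RPMI 1640 with 5% fetal bovine serum and 2 mM L-glutamine, plated at 5000–40 000 cells/well according to doubling time. Incubated 48 h at 37 °C, 5% CO2.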

MCF7 [4] = test: Cytotoxicity against human MCF7 cells after 48 hrs by SRB assay; type: functional; conditions: MCF7, 48 h; procedure, shortened: as §5
NCI-H226 [5] = test: Cytotoxicity against human NCI-H226 cells assessed as growth inhibition at 10 uM after 48 hrs by SRB assay; type: functional, cell-based; procedure, shortened: as §1
NCI-H23 = test: Cytotoxicity against human NCI-H23 cells assessed as growth inhibition at 10 uM after 48 hrs by SRB assay; type: functional, cell-based; procedure, shortened: as §1
NCI-H460 = test: Cytotoxicity against human NCI-H460 cells assessed as growth inhibition at 10 uM after 48 hrs by SRB assay; type: functional, cell-based; procedure, shortened: as §1
NCI-H522 = test: Cytotoxicity against human NCI-H522 cells assessed as growth inhibition at 10 uM after 48 hrs by SRB assay; type: functional, cell-based; procedure, shortened: as §1
HCC 2998 = test: Cytotoxicity against human HCC2998 cells assessed as growth inhibition at 10 uM after 48 hrs by SRB assay; type: functional, cell-based; procedure, shortened: as §2
HCT-116 = test: Cytotoxicity against human HCT116 cells assessed as growth inhibition at 10 uM after 48 hrs by SRB assay; type: functional, cell-based; procedure, shortened: as §2
HT-29 = test: Cytotoxicity against human HT-29 cells assessed as growth inhibition at 10 uM after 48 hrs by SRB assay; type: functional, cell-based; procedure, shortened: as §2
KM12 = test: Cytotoxicity against human KM12 cells assessed as growth inhibition at 10 uM after 48 hrs by SRB assay; type: functional, cell-based; procedure, shortened: as §2
SW-620 = test: Cytotoxicity against human SW620 cells assessed as growth inhibition at 10 uM after 48 hrs by SRB assay; type: functional, cell-based; procedure, shortened: as §3
[6] = Induction of [32P]-labeled 49-mer oligonucleotide duplex DNA 12 with GNC sequence at terminus (unknown origin) interstrand cross-linking at 1 mM after 16 hrs by PAGE in presence of H2O2
Procedure, shortened: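 32P-labelled 12a (1.0 μM) annealed with 1.5 equiv of 12b in 10 mM potassium phosphate pH 7 / 100 mM NaCl (65 °C for 3 min, then slow cooling). Duplex incubated with compound (final 1 μM–5 mM), with or without H2O2, in NaCl and potassium phosphate pH 8 at room temperature for 16 h. Quenched in formamide; 20% denaturing PAGE.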

A549 = test: Cytotoxicity against human A549 cells assessed as growth inhibition at 10 uM after 48 hrs by SRB assay; type: functional, cell-based; procedure, shortened: as §2
SR [7] = test: Cytotoxicity against human SR cells assessed as growth inhibition at 10 uM after 48 hrs by SRB assay; type: functional, cell-based; procedure, shortened: as §3
K562 = test: Cytotoxicity against human K562 cells assessed as growth inhibition at 10 uM after 48 hrs by SRB assay; type: functional, cell-based; procedure, shortened: as §2
CCRF-CEM [8] = test: Cytotoxicity against human CCRF-CEM cells assessed as growth inhibition at 10 uM after 48 hrs by SRB assay; type: functional, cell-based; procedure, shortened: as §2
CCRF-CEM [9] = test: Cytotoxicity against human CCRF-CEM cells after 48 hrs by SRB assay; type: functional; procedure, shortened: as §5
MOLT-4 = test: Cytotoxicity against human MOLT4 cells after 48 hrs by SRB assay; type: functional; conditions: MOLT-4, 48 h; procedure, shortened: as §4
SR [10] = test: Cytotoxicity against human SR cells after 48 hrs by SRB assay; type: functional; procedure, shortened: as §6

With `CC1(C)OB(c2ccc(N(CCCl)CCCl)cc2)OC1(C)C` the “growth inhibition (GI)” value (OVCAR-3) was “Active”, the “growth inhibition (GI)” value (OVCAR-5) was “Active” and the “growth inhibition (GI)” value (OVCAR-8) was “Active”. For the same compound, the “growth inhibition (GI)” value (NCI/ADR-RES) was “Active”, the “growth inhibition (GI)” value (ACHN) was “Active” and the “growth inhibition (GI)” value (SN12C) was “Active”. For the same compound, the “growth inhibition (GI)” value (TK-10) was “Active”, the “growth inhibition (GI)” value (DU-145) was “Active” and the “growth inhibition (GI)” value (MCF7 [1]) was “Active”. For the same compound, the “growth inhibition (GI)” value (MDA-MB-231) was “Active”, the “growth inhibition (GI)” value (Hs-578T) was “Active” and the GI50 (NCI-H226 [2]) was 12.9 µM. For the same compound, the GI50 (NCI-H322M) was 14.7 µM, the GI50 (A498) was 2.81 µM and the GI50 [3] was 5.78 µM. For the same compound, the GI50 (MCF7 [4]) was 4.12 µM, the “growth inhibition (GI)” value (NCI-H226 [5]) was “Active” and the “growth inhibition (GI)” value (NCI-H23) was “Active”. The “growth inhibition (GI)” value (NCI-H460) was “Active”, the “growth inhibition (GI)” value (NCI-H522) was “Active” and the “growth inhibition (GI)” value (HCC 2998) was “Active”. The “growth inhibition (GI)” value (HCT-116) was “Active”, the “growth inhibition (GI)” value (HT-29) was “Active” and the “growth inhibition (GI)” value (KM12) was “Active”. The “growth inhibition (GI)” value (SW-620) was “Active”, the Activity [6] was 37% and the “growth inhibition (GI)” value (A549) was “Active”. The “growth inhibition (GI)” value (SR [7]) was “Active”, the “growth inhibition (GI)” value (K562) was “Active” and the “growth inhibition (GI)” value (CCRF-CEM [8]) was “Active”. For the same compound, the GI50 (CCRF-CEM [9]) was 3.34 µM, the GI50 (MOLT-4) was 3.48 µM and the GI50 (SR [10]) was 0.63 µM.
